According to article PMC12218390 (Scientific Reports, 2025):

Assays:
BHK-21 cells = assay: MTT assay for Maximum Non-Toxic Dose; type: cell-based
[1] = system: Dengue virus type-2 (DENV2) in BHK-21 cells; assay: Cytopathic effect; type: cell-based; details: DENV2-infected BHK-21 cells; concentrations within MNTD
In short: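 Maximal non-toxic dose in BHK-21 cells was first set by MTT. Cells were seeded at 1 × 10⁵/well and infected with DENV2 (MOI 0.02, DMEM with 2% FBS) for 1 h at 37 °C, 5% CO₂. At 1 h post-infection, compounds diluted in DMEM (2% FBS) within the non-toxic range were added, with castanospermine as the positive control. CPE was scored by phase-contrast microscopy, in triplicate.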

HaCaT cells = assay: MTT cytotoxicity assay; type: cell-based, human; details: 100 µg/mL
In short: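 HaCaT keratinocytes were grown in DMEM with 10% FBS and 1% antibiotic-antimycotic at 37 °C, 5% CO₂. Cells were seeded at 1 × 10⁴/well for 24 h, then exposed to 1 to 100 µg/mL for 48 h, with 5-FU as the positive control and untreated cells as baseline. MTT (5 mg/mL) was added for 4 h, then SDS/DMF lysis buffer for 2 h, and plates read at 570 nm as percentage proliferation. Lower concentrations were retested to derive IC50 ± SE.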

[2] = DPPH free radical scavenging assay; type: physicochemical; details: ascorbic acid as reference
In short: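 DPPH (4 mg/100 ml in methanol) was mixed with test compound or ascorbic acid at 1 to 500 µg/ml in methanol. The control was DPPH plus methanol, and methanol alone served as blank. Samples were incubated 20–30 min at 37 °C and the decrease in absorbance at 515 nm read. Percentage scavenging was calculated from control versus sample absorbance, in triplicate.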

Structure (SMILES) | Maximal non-toxic dose (MNTD) (BHK-21 cells) | Inhibition / reduction in cytopathic effects [1] | Cell death (HaCaT cells) | DPPH radical scavenging IC50 [2]
Nc1cc(=O)oc2ccccc12 [Compound T1, 4-aminocoumarin] | 2.5 µg/mL | did not exhibit significant inhibition of cytopathic effects | very low percentages of cell death | 
Cc1ccc(S(=O)(=O)[O-])cc1.Nc1c([I+]c2ccccc2)c(=O)oc2ccccc12 [Compound T2, 4-amino-3-phenyliodoniocoumarin tosylate] |  | up to 12% | more than 60% | ≥ 50 µg/mL
O=c1oc2ccccc2c(Nc2ccccc2)c1I [Compound T4, 3-iodo-4-phenylaminocoumarin] | 1 µg/mL | up to 12% | more than 60% | 
O=c1cc(Nc2ccccc2)c2ccccc2o1 [Compound T5, 4-phenylaminocoumarin] | 0.1 µg/mL | did not exhibit significant inhibition of cytopathic effects | very low percentages of cell death | 
O=c1oc2ccccc2c(N(c2ccccc2)c2ccccc2)c1I [Compound T6, 4-diphenylamino-3-iodocoumarin] | 0.1 µg/mL | did not exhibit significant inhibition of cytopathic effects | very low percentages of cell death | 
O[C@H]1[C@H](O)[C@@H](O)CN2CC[C@H](O)[C@H]12 [castanospermine, reference compound] |  | 68% |  | 
